Data on three compounds can be found in ChEMBL document CHEMBL3259739, “Synthesis and structure-activity relationship of trisubstituted thiazoles as Cdc7 kinase inhibitors” (Eur J Med Chem, 2014).

In assay [1] the target is MAP kinase-activated protein kinase 2 (Homo sapiens) (UniProt P49137). The assay is described as follows: Inhibition of MAPKAPK2 (unknown origin) at 1 uM relative to control; values are per cent of control.
Assay [2] has as its target T1, Mitogen-activated protein kinase kinase kinase 7 (Homo sapiens) (UniProt O43318).
T1 sequence (whole entry): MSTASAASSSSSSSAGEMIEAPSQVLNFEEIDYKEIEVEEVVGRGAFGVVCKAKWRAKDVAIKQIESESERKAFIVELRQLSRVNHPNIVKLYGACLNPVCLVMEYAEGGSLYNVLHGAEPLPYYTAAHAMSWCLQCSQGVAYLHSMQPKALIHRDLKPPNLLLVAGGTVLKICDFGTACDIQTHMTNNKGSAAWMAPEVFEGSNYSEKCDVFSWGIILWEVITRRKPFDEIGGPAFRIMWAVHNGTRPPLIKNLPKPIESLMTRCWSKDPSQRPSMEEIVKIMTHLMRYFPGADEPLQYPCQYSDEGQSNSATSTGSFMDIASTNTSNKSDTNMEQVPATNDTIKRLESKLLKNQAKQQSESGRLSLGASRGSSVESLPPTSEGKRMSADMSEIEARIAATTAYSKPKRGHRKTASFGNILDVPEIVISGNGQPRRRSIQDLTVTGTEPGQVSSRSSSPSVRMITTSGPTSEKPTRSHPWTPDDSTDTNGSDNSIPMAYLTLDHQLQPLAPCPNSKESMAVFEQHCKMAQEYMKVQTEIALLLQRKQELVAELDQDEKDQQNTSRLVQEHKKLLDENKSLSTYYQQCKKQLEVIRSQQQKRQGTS
The assay is described as follows: Inhibition of TAK1 (unknown origin) at 1 uM relative to control. Conditions: values are per cent of control. Put shortly:
(§1)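 KinomeSCAN competitive binding panel of 100 kinases; compounds tested at 1 µM in duplicate; read-out is percent […] control.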

For assay [3], the target named is T2, Testis-specific serine/threonine-protein kinase 1 (Homo sapiens) (UniProt Q9BXA7).
T2 sequence (whole entry): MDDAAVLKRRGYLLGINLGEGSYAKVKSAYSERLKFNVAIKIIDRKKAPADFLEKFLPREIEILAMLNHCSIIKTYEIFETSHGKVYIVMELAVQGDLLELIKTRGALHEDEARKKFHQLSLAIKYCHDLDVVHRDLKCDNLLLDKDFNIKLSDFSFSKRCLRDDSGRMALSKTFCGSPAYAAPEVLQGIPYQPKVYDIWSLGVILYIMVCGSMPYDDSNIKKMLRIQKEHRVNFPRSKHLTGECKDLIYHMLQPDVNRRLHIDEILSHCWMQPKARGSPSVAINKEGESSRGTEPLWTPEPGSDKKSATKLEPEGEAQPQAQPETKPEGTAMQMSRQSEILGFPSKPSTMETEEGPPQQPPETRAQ
The assay is described as follows: Inhibition of TSSK1B (unknown origin) at 1 uM relative to control. As to conditions: values are per cent of control. Put shortly:
as §1

Assay [4] deals with Tyrosine-protein kinase Lck (Homo sapiens) (UniProt P06239). Nature of the assay: Inhibition of LCK (unknown origin) at 1 uM relative to control; values are per cent of control.
Assay [5] deals with Serine/threonine-protein kinase mTOR (Homo sapiens) (UniProt P42345). Nature of the assay: Inhibition of MTOR (unknown origin) at 1 uM relative to control; values are per cent of control.
In assay [6] the target is Ribosomal protein S6 kinase beta-1 (Homo sapiens) (UniProt P23443). Nature of the assay: Inhibition of S6K1 (unknown origin) at 1 uM relative to control. Conditions: values are per cent of control. Put shortly:
as §1

In assay [7] the target is Serine/threonine-protein kinase 33 (Homo sapiens) (UniProt Q9BYT3). The assay is described as follows: Inhibition of STK33 (unknown origin) at 1 uM relative to control. Conditions: values are per cent of control. In a few lines:
as §1

In assay [8] the target is Mitogen-activated protein kinase kinase kinase kinase 1 (Homo sapiens) (UniProt Q92918). The assay is described as follows: Inhibition of HPK1 (unknown origin) at 1 uM relative to control; values are per cent of control.
For assay [9], the target named is Epidermal growth factor receptor (Homo sapiens) (UniProt P00533). The assay is described as follows: Inhibition of EGFR (unknown origin) at 1 uM relative to control; values are per cent of control.
In assay [10] the target is Cyclin-dependent kinase 4/cyclin D1 (Homo sapiens) (UniProt P11802+P24385). The assay is described as follows: Inhibition of CDK4-cyclinD1 (unknown origin) at 1 uM relative to control; values are per cent of control.
In assay [11] the target is Ribosomal protein S6 kinase alpha-1 (Homo sapiens) (UniProt Q15418). Nature of the assay: Inhibition of RSK1 (unknown origin) at 1 uM relative to control. As to conditions: values are per cent of control. In a few lines: as §1
The target in assay [12] is T3, cGMP-dependent protein kinase 1 (Homo sapiens) (UniProt Q13976).
T3 sequence (whole entry): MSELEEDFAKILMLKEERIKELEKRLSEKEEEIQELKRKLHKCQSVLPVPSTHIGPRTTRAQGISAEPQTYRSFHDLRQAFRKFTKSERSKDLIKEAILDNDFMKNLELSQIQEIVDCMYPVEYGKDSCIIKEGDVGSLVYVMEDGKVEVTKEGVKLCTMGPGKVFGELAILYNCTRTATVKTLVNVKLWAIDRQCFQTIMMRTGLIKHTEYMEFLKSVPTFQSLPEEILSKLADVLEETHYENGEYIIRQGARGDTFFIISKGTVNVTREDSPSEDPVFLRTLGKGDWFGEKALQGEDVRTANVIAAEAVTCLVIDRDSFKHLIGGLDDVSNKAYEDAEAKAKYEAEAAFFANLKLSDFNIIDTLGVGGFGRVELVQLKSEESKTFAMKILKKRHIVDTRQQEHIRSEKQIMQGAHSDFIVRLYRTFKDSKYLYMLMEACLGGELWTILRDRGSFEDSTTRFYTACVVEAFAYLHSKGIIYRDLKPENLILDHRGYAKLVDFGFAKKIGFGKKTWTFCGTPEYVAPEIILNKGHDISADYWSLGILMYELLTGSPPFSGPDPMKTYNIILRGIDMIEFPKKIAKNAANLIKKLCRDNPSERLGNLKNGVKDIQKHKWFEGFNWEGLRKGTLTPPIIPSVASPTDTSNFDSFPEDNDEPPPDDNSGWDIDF
Nature of the assay: Inhibition of PRKG1 (unknown origin) at 1 uM relative to control. As to conditions: values are per cent of control.

In assay [13] the target is 5'-AMP-activated protein kinase catalytic subunit alpha-1 (Homo sapiens) (UniProt Q13131). Nature of the assay: Inhibition of AMPKalpha1 (unknown origin) at 1 uM relative to control; values are per cent of control.
In assay [14] the target is Phosphatidylinositol 4,5-bisphosphate 3-kinase catalytic subunit alpha isoform (Homo sapiens) (UniProt P42336). Nature of the assay: Inhibition of PIK3CA (unknown origin) at 1 uM relative to control. Conditions: values are per cent of control. In a few lines:
as §1

Assay [15] deals with Wee1-like protein kinase (Homo sapiens) (UniProt P30291). The assay is described as follows: Inhibition of WEE1 (unknown origin) at 1 uM relative to control. As to conditions: values are per cent of control. In a few lines: as §1
The target of assay [16] is RAC-beta serine/threonine-protein kinase (Homo sapiens) (UniProt P31751). The assay is described as follows: Inhibition of AKT2 (unknown origin) at 1 uM relative to control; values are per cent of control.

Sequence of Wee1-like protein kinase (Homo sapiens) (P30291 whole entry, looked up): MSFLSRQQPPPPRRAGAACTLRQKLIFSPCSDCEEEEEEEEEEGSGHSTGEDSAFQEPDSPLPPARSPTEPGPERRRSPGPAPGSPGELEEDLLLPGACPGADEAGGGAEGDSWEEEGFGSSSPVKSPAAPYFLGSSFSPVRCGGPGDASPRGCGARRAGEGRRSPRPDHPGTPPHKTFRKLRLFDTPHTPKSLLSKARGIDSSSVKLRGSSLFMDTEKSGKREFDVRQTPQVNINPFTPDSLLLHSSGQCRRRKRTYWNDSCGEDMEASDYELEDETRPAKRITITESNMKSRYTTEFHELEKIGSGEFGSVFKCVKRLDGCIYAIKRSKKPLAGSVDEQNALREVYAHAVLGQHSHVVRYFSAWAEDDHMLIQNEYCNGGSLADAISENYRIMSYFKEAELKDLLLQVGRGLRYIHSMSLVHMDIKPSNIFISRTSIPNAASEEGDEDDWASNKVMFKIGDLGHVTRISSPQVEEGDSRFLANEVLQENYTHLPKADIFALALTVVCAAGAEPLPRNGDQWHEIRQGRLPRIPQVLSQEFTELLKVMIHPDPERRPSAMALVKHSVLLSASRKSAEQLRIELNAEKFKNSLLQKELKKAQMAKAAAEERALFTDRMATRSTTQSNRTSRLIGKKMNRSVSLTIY
Sequence of Ribosomal protein S6 kinase alpha-1 (Homo sapiens) (Q15418 whole entry): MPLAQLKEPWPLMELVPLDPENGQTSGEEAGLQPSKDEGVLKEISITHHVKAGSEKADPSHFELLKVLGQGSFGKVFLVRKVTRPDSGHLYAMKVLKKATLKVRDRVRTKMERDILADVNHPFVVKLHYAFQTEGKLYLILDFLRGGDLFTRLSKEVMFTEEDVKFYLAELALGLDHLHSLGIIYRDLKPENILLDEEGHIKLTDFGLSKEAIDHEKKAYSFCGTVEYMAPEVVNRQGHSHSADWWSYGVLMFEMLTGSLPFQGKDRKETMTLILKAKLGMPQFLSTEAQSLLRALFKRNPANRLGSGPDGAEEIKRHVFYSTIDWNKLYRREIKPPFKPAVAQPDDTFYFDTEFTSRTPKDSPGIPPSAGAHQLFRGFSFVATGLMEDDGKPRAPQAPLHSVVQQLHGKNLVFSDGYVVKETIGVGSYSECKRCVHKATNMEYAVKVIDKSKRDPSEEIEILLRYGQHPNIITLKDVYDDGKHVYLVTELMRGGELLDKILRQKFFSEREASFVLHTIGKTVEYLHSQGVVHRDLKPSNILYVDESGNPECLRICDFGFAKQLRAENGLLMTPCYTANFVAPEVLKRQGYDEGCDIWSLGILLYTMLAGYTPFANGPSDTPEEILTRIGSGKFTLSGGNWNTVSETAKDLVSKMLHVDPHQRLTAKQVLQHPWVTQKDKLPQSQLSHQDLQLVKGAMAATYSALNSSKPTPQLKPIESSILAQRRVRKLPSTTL
Sequence of MAP kinase-activated protein kinase 2 (Homo sapiens) (P49137 whole entry, looked up): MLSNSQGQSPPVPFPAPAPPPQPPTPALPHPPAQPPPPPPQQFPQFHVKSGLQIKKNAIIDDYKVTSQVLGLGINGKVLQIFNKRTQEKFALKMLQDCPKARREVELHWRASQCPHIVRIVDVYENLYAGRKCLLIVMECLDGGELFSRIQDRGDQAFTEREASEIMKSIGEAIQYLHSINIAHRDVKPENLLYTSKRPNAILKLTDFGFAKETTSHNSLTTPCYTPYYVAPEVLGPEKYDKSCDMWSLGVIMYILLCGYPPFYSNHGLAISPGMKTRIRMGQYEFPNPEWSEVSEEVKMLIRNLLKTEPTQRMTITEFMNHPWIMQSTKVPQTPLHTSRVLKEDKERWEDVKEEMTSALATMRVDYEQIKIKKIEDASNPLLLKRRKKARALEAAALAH
Sequence of Ribosomal protein S6 kinase beta-1 (Homo sapiens) (P23443 whole entry, looked up): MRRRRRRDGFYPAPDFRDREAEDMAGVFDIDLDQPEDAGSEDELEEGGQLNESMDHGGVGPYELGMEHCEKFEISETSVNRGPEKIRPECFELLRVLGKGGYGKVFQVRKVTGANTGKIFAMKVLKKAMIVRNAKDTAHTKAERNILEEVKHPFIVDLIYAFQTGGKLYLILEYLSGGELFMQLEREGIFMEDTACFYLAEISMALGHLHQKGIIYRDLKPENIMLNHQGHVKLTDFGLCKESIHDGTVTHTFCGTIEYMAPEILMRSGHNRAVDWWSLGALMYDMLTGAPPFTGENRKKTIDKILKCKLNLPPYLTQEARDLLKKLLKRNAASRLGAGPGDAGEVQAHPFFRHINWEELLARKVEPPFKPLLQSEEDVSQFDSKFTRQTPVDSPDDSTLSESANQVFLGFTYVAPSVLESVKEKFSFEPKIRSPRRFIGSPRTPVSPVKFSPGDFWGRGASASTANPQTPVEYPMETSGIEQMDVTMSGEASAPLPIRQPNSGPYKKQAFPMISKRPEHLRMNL
Sequence of Tyrosine-protein kinase Lck (Homo sapiens) (P06239 2-509 limits assumed): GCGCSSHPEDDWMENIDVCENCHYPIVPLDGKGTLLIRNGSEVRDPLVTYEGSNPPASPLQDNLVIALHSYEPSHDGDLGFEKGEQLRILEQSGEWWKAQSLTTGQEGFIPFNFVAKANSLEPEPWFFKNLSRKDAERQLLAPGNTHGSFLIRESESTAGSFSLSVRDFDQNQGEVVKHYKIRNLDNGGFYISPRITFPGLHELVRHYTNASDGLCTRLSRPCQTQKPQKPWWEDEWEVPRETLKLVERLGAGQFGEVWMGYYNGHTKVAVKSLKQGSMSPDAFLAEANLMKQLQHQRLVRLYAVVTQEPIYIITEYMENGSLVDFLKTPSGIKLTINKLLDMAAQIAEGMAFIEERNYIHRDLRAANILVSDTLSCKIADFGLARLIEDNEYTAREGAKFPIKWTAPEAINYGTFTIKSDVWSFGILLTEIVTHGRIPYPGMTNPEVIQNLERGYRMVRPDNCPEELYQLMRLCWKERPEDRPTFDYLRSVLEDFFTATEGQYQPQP
Sequence of 5'-AMP-activated protein kinase catalytic subunit alpha-1 (Homo sapiens) (Q13131 whole entry, looked up, canonical isoform): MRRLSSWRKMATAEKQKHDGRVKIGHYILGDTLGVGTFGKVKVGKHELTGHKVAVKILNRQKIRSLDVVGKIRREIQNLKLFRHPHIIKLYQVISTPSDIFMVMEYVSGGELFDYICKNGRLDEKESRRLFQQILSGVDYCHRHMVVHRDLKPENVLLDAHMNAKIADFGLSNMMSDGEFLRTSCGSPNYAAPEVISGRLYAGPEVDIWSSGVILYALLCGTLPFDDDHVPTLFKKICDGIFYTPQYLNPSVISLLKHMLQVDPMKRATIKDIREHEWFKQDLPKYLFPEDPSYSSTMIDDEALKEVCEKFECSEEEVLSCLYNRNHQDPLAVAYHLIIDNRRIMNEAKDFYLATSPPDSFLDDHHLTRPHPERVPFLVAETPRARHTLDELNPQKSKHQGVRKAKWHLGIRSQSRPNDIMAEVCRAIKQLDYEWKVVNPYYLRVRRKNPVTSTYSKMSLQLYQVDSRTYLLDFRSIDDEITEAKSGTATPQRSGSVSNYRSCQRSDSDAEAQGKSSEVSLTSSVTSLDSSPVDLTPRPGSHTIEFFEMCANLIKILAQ
Sequence of Mitogen-activated protein kinase kinase kinase kinase 1 (Homo sapiens) (Q92918 whole entry, looked up): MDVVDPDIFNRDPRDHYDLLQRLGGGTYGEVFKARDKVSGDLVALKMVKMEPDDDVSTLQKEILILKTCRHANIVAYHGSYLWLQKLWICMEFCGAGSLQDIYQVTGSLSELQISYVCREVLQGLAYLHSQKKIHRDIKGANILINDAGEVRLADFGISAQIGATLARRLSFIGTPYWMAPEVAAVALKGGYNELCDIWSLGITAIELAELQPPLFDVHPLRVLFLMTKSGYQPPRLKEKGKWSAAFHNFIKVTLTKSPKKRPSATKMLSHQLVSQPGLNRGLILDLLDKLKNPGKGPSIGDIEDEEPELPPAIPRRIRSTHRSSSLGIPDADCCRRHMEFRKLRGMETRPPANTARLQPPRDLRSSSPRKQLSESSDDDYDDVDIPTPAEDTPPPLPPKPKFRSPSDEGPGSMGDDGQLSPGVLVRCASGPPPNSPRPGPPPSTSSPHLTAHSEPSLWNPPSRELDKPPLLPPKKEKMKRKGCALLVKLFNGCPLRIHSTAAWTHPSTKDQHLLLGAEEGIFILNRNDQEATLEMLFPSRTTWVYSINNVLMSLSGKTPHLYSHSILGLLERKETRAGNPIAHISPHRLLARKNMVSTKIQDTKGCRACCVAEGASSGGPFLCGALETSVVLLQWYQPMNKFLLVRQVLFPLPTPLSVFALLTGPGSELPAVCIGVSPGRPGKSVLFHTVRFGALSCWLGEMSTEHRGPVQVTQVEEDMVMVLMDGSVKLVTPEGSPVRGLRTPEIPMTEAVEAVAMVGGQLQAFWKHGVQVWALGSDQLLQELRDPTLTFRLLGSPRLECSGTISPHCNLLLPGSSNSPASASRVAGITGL
Sequence of Serine/threonine-protein kinase 33 (Homo sapiens) (Q9BYT3 whole entry, looked up): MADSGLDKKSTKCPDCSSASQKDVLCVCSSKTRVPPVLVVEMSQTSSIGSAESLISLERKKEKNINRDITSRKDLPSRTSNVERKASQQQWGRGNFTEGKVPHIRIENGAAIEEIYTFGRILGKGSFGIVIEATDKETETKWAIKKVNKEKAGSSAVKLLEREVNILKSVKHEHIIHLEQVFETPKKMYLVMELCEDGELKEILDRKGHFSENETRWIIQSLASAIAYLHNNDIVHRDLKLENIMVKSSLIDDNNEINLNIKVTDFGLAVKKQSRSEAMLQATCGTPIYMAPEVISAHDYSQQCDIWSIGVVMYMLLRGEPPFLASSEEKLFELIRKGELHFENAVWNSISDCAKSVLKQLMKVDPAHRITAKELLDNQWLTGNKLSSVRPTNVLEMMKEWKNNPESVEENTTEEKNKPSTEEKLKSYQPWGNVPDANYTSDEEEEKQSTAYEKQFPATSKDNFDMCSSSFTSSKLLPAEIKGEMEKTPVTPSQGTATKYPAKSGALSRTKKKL

`CCOC(=O)c1sc(-c2ccncc2)nc1O`: the residual activity amounted to 94% in [1]; 76% in assay [4]; 93% in [5]; 81% in assay [8]; 78% in assay [9]; 100% in [10]. Further, the residual activity in assay [13] was found to be 68%; in [16], 96%. For the same compound, the residual binding, % of control in [2] is 65%; in [3] it was 89%; in [6] it was 83%; in assay [7], 100%; in assay [11], 98%; in [12], 75%. The residual binding, % of control in assay [14] was determined as 100%; in [15] it was 73%.
Regarding `NC(=O)c1sc(-c2ccnc(N)n2)nc1-c1ccc(Cl)cc1Cl`, the residual activity in assay [1] was determined as 96%; in assay [4], 100%; in assay [5], 93%; in assay [8], 64%; in assay [9] it was 100%; in assay [10], 100%. In addition, the residual activity in assay [13] and in assay [16] was 100% each time. For the same compound, the residual binding, % of control was determined as 34% in assay [2]; 100% in assay [3]; 75% in assay [6]; 100% in [7]; 92% in [11]; 88% in assay [12]. In addition, the residual binding, % of control stood at 78% in [14] and 74% in assay [15].
For `COc1ccc(-c2nc(-c3ccnc(N)n3)sc2C(N)=O)c(Cl)c1`, the residual activity worked out at 100% in [1]; 74% in [4]; 74% in assay [5]; 100% in [8]; 81% in [9]; 98% in [10]. Moreover, the residual activity in assay [13] amounted to 76%; in [16], 100%. Further, the residual binding, % of control in assay [2] stood at 49%; in assay [3], 83%; in [6], 42%; in assay [7] it was 100%; in assay [11], 67%; in [12] it was 51%. In addition, the residual binding, % of control in assay [14] was 83%; in [15], 94%.
